Experimental data pooled from the literature.
Lines come from different studies, so protocols differ.
Target: Dual specificity tyrosine-phosphorylation-regulated kinase 1B (DYRK1B, Homo sapiens, UniProt Q9Y463)

O=C(N1CCS(=O)(=O)CC1)N1C[C@H](c2ccc(OC(F)(F)F)cc2)C[C@H](c2nc(C3CC3)no2)C1
remaining binding (cell-free assay, competition with immobilised ligand; 1 µM): 93%

Cn1cncc1C1=CN(c2ncnc3[nH]cnc23)CCS1
inhibition (enzyme activity, inhibitor, radiometric; 50 nM): 22.7%

Cc1cc(NC(=O)c2cccc3cc(-c4cccc5[nH]nc(N)c45)ccc23)ccc1F
activity vs control (enzyme activity, inhibitor; 0.1 µM): 95%

CCC(=N\O)/C(C)=C/c1ccc(F)cc1
remaining binding (cell-free assay, competition with immobilised ligand; 1 µM): 57%

O=C(O)c1ccc2c(c1)nc(Nc1ccc3ccccc3c1)c1ncncc12
remaining activity (enzyme activity, inhibitor, radiometric; 1 µM): 41%

COc1cc2ncnc(Nc3ccc(Oc4ccccc4)c(C)c3C)c2cc1OC
inhibition (enzyme activity, inhibitor; 1 µM): 1%

Cc1sc(C(=O)NC2COC2)cc1-n1cc(NC(=O)Nc2c(F)cccc2Cl)cn1
remaining activity (enzyme activity, inhibitor; 10 µM): 105%

COc1cccc(CCNc2nc3cc(C(=O)O)ccc3c3cncnc23)c1
remaining activity (enzyme activity, inhibitor, radiometric; 1 µM): 112%

O=C1NC(c2ccccn2)Sc2ccccc21 (stereo not drawn)
remaining binding (cell-free assay, competition with immobilised ligand; 1 µM): 100%

O=C(O)c1ccc2c(c1)nc(Nc1cccc(F)c1)c1ncncc12
remaining activity (enzyme activity, inhibitor, radiometric; 1 µM): 30%

C[C@@H](c1cccc(C#N)c1)n1cc(Cl)cc(C(N)=O)c1=N
remaining binding (cell-free assay, competition with immobilised ligand; 1 µM): 37%

O=C(O)c1ccc2c(c1)nc(Nc1ccccc1)c1ncncc12
remaining activity (enzyme activity, inhibitor, radiometric; 1 µM): 62%

CS(=O)(=O)Nc1cccc(-c2csc(NC(=O)CSc3nc4nccnc4c(=O)n3CCc3ccccc3)n2)c1
inhibition (enzyme activity, inhibitor; 10 µM): 0%

CN(C)C(=O)Cn1cc(-c2nc([C@@](C)(c3ccc(-c4cnc(N)nc4)cc3)C3CC3)no2)cn1
remaining binding (cell-free assay, competition with immobilised ligand; 1 µM): 98%

Cc1ccc(NC(=O)c2ccc(C)c(C(F)(F)F)c2)cc1C#Cc1nn(C2CCC(O)CC2)c2ncnc(N)c12 (stereo not drawn)
remaining signal (cell-free assay; 10 µM): 92%
